According to ChEMBL document CHEMBL1123257, “Synthesis of sulfur analogues of alkyl lysophospholipid and neoplastic cell growth inhibitory properties” (1986):

What was measured:
Format in all cases: functional
BG-3 [1] = experiment: Compound was evaluated for its effect on colony growth of human ovarian adenocarcinoma cell line BG-3 at 0.03 ug/mL
Method in brief: (§1)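 Single-cell suspensions of BG-1 or BG-3 human ovarian carcinoma cells (derived from primary explants, now kept in continuous culture) were plated in soft agarose clonogenic culture. Cells were exposed continuously to phospholipid analogue over a three-log concentration range, with untreated cultures as controls. After 7 days at 37 °C/7.5% CO2, colonies were scored by inverted microscopy and automated image analysis.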

BG-3 [2] = experiment: Compound was evaluated for its effect on colony growth of human ovarian adenocarcinoma cell line BG-3 at 1.0 ug/mL; method in brief: as §1
BG-3 [3] = experiment: Compound was evaluated for its effect on colony growth of human ovarian adenocarcinoma cell line BG-3 at 0.1 ug/mL; method in brief: as §1
BG-1 cell line [4] = experiment: Compound was evaluated for its effect on colony growth of human ovarian adenocarcinoma cell line BG-1 at 30.0 ug/mL; method in brief: as §1
BG-3 [5] = experiment: Compound was evaluated for its effect on colony growth of human ovarian adenocarcinoma cell line BG-3 at 0.0 ug/mL,; method in brief: as §1
BG-1 cell line [6] = experiment: Compound was evaluated for its effect on colony growth of human ovarian adenocarcinoma cell line BG-1 at 1.0 ug/mL; method in brief: as §1
BG-1 cell line [7] = experiment: Compound was evaluated for its effect on colony growth of human ovarian adenocarcinoma cell line BG-1 at 0.1 ug/mL; method in brief: as §1
BG-1 cell line [8] = experiment: Compound was evaluated for its effect on colony growth of human ovarian adenocarcinoma cell line BG-1 at 0.3 ug/mL; method in brief: as §1
BG-1 cell line [9] = experiment: Compound was evaluated for its effect on colony growth of human ovarian adenocarcinoma cell line BG-1 at 10.0 ug/mL; method in brief: as §1
BG-3 [10] = experiment: Compound was evaluated for its effect on colony growth of human ovarian adenocarcinoma cell line BG-3 at 3.0 ug/mL; method in brief: as §1
BG-1 cell line [11] = experiment: Compound was evaluated for its effect on colony growth of human ovarian adenocarcinoma cell line BG-1 at 0.0 ug/mL; method in brief: as §1
BG-1 cell line [12] = experiment: Compound was evaluated for its effect on colony growth of human ovarian adenocarcinoma cell line BG-1 at 0.03 ug/mL; method in brief: as §1
BG-3 [13] = experiment: Compound was evaluated for its effect on colony growth of human ovarian adenocarcinoma cell line BG-3 at 30.0 ug/mL; method in brief: as §1
BG-1 cell line [14] = experiment: Compound was evaluated for its effect on colony growth of human ovarian adenocarcinoma cell line BG-1 at 3.0 ug/mL; method in brief: as §1
BG-3 [15] = experiment: Compound was evaluated for its effect on colony growth of human ovarian adenocarcinoma cell line BG-3 at 0.3 ug/mL; method in brief: as §1
BG-3 [16] = experiment: Compound was evaluated for its effect on colony growth of human ovarian adenocarcinoma cell line BG-3 at 10.0 ug/mL; method in brief: as §1

CCCCCCCCCCCCCCCCSCC(COP(=O)([O-])OCC[N+](C)(C)C)OCC (stereo unspecified)
Control (BG-3 [1]): 56% | Control (BG-3 [2]): 17% | Control (BG-3 [3]): 54% | Control (BG-1 cell line [4]): 2% | Control (BG-3 [5]): 100% | Control (BG-1 cell line [6]): 8% | Control (BG-1 cell line [7]): 64% | Control (BG-1 cell line [8]): 53% | Control (BG-1 cell line [9]): 2% | Control (BG-3 [10]): 2% | Control (BG-1 cell line [11]): 100% | Control (BG-1 cell line [12]): 65% | Control (BG-3 [13]): 2% | Control (BG-1 cell line [14]): 2% | Control (BG-3 [15]): 56% | Control (BG-3 [16]): 3%
